Active and inactive are the calls of the source. The rule behind the calls is not given here.
Tests used:
[1] = Drug localization in nucleus of human SGC-7901 cells incubated for 24 hrs by Hoechst-33342 staining based confocal laser scanning microscopic analysis; format: ADME, subcellular; conditions: sgc-7901, 24 h
How it was run: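 SGC-7901 cells cultured 24 h, then given fluorescein-labeled polyamide (1.0, unit unclear) for 4 h. Medium replaced and culture continued 20 h. Live cells viewed at ×300, then fixed in 4% paraformaldehyde for 10 min. Nuclei stained with Hoechst 33342 for 5 min, PBS-washed, imaged by confocal laser scanning microscopy.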

Bel-7402 = test: Antiproliferative activity against human Bel-7402 cells assessed as reduction in cell viability incubated for 48 hrs by xCELLigence RTCA; format: functional, cell-based; conditions: Bel-7402, 48 h
SGC-7901 [2] = test: Induction of apoptosis in human SGC7901 cells assessed as early apoptotic cells at 15 uM incubated for 36 hrs by Annexin V-FITC/propidium iodide staining-based flow cytometric analysis (reference value: 2.74 %); format: functional
A549 [3] = test: Induction of morphological changes in human A549 cells assessed as membrane bulge at 15 uM incubated for 36 hrs by microscopic analysis; format: functional, cell-based
How it was run: (§1)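 Cells seeded at 2 × 10^5 per well and grown 24 h. Medium then replaced with compound-containing medium. After 36 h co-culture, morphology inspected by light microscopy.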

A549 [4] = test: Antiproliferative activity against human A549 cells assessed as reduction in cell viability incubated for 48 hrs by xCELLigence RTCA; format: functional, cell-based; conditions: A549, 48 h
A549 [5] = test: Induction of apoptosis in human A549 cells assessed as necrotic cells at 15 uM incubated for 36 hrs by Annexin V-FITC/propidium iodide staining-based flow cytometric analysis (reference value: 0.31 %); format: functional
A549 [6] = test: Induction of apoptosis in human A549 cells assessed as late apoptotic cells at 15 uM incubated for 36 hrs by Annexin V-FITC/propidium iodide staining-based flow cytometric analysis (reference value: 0.41 %); format: functional
SGC-7901 [7] = test: Induction of apoptosis in human SGC7901 cells assessed as early apoptotic cells at 7.5 uM incubated for 36 hrs by Annexin V-FITC/propidium iodide staining-based flow cytometric analysis (reference value: 2.74 %); format: functional
A549 [8] = test: Down regulation of c-kit mRNA expression in human A549 cells at 7.5 uM incubated for 36 hrs by Western blot analysis; format: functional, cell-based; conditions: in the assay text read “RT-PCR analysis” for “Western blot analysis”
How it was run: (§2)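 Cells treated for 36 h. Total RNA quantified by Nanodrop and checked on 1.5% agarose with ethidium bromide. 400 ng RNA per one-step RT-PCR with c-kit-specific primers; reverse transcription 30 min at 50 °C, then 2 min at 94 °C. Normalized to β-actin; semi-quantitative.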

SGC-7901 [9] = test: Induction of apoptosis in human SGC7901 cells assessed as necrotic cells at 7.5 uM incubated for 36 hrs by Annexin V-FITC/propidium iodide staining-based flow cytometric analysis (reference value: 0.34 %); format: functional
A549 [10] = test: Inhibition of cell migration in human A549 cells at 1.5 uM incubated for 48 hrs by inverted fluorescence microscope based scratch wound healing assay; format: functional
How it was run: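 20 × 10^4 cells per well grown to 80% confluence. Wound scratched with a pipette tip, washed twice with PBS and photographed under an inverted fluorescence microscope. Cells then held in serum-free medium with compound for 48 h. Migration measured as distance moved from the wound edge; mean ± SD, n = 3.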

A549 [11] = test: Down regulation of c-kit gene expression in human A549 cells incubated for 36 hrs by Western blot analysis; format: functional, cell-based
How it was run: (§3)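 Cells exposed to compound for 36 h, then lysed in RIPA and protein measured by BCA. 30 units of total protein separated by 10% SDS-PAGE, transferred to PVDF and blocked with 5% BSA. Primary antibodies, with β-tubulin as reference, at 4 °C; secondary 2 h; ECL detection. Bands quantified by densitometry, mean ± SD, n = 3.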

SGC-7901 [12] = test: Induction of apoptosis in human SGC7901 cells assessed as viable cells at 7.5 uM incubated for 36 hrs by Annexin V-FITC/propidium iodide staining-based flow cytometric analysis (reference value: 93.2 %); format: functional; conditions: read-out: Activity
SGC-7901 [13] = test: Induction of morphological changes in human SGC7901 cells assessed as cell detachment at 7.5 uM incubated for 36 hrs by microscopic analysis; format: functional, cell-based; how it was run: as §1
SGC-7901 [14] = test: Down regulation of c-kit mRNA expression in human SGC-7901 cells at 7.5 uM incubated for 36 hrs by Western blot analysis; format: functional, cell-based; conditions: in the assay text read “RT-PCR analysis” for “Western blot analysis”; how it was run: as §2
SGC-7901 [15] = test: Induction of apoptosis in human SGC7901 cells assessed as necrotic cells at 15 uM incubated for 36 hrs by Annexin V-FITC/propidium iodide staining-based flow cytometric analysis (reference value: 0.34 %); format: functional
SGC-7901 [16] = test: Induction of morphological changes in human SGC7901 cells assessed as apoptotic body formation at 7.5 uM incubated for 36 hrs by microscopic analysis; format: functional, cell-based; how it was run: as §1
SGC-7901 [17] = test: Induction of apoptosis in human SGC7901 cells assessed as late apoptotic cells at 7.5 uM incubated for 36 hrs by Annexin V-FITC/propidium iodide staining-based flow cytometric analysis (reference value: 3.69 %); format: functional
A549 [18] = test: Induction of apoptosis in human A549 cells assessed as viable cells at 15 uM incubated for 36 hrs by Annexin V-FITC/propidium iodide staining-based flow cytometric analysis (reference value: 97.9 %); format: functional; conditions: read-out: Activity
A549 [19] = test: Induction of apoptosis in human A549 cells assessed as early apoptotic cells at 7.5 uM incubated for 36 hrs by Annexin V-FITC/propidium iodide staining-based flow cytometric analysis (reference value: 1.41 %); format: functional
MKN-45 = test: Antiproliferative activity against human MKN-45 cells assessed as reduction in cell viability incubated for 48 hrs by xCELLigence RTCA; format: functional, cell-based; conditions: MKN-45, 48 h
A549 [20] = test: Induction of morphological changes in human A549 cells assessed as cell detachment at 15 uM incubated for 36 hrs by microscopic analysis; format: functional, cell-based; how it was run: as §1
dsDNA = test: Binding affinity to 5'-AGGGGAGGCGAGGAGGGGCGTGGCCGG-3'/3'-TCCCCTCCGCTCCTCCCCGCACCGGCC-5' dsDNA (unknown origin) at 1:2 DNA:compound ratio by SYBR GOLD staining based EMSA; format: nucleic-acid assay; conditions: Homo sapiens
How it was run: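 Target 27-bp c-kit promoter duplex, annealed at 95 °C, then incubated overnight with or without compound in pH 7.4 buffer (10 mM Tris-HCl, 10 mM KCl, 0.1 mM EDTA). Mixtures run on 16% native polyacrylamide gel at 150 V for 3 h. Gels stained with SYBR Gold for 30 min and imaged on a gel documentation system.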

SGC-7901 [21] = test: Down regulation of c-kit gene expression in human SGC-7901 cells incubated for 36 hrs by Western blot analysis; format: functional, cell-based; how it was run: as §3
SGC-7901 [22] = test: Induction of apoptosis in human SGC7901 cells assessed as late apoptotic cells at 15 uM incubated for 36 hrs by Annexin V-FITC/propidium iodide staining-based flow cytometric analysis (reference value: 3.69 %); format: functional
SGC-7901 [23] = test: Antiproliferative activity against human SGC7901 cells assessed as reduction in cell viability incubated for 48 hrs by xCELLigence RTCA; format: functional, cell-based; conditions: SGC-7901, 48 h
GISTT1 = test: Down regulation of c-kit gene expression at transcriptional level in human GIST-T1 cells; format: functional, cell-based
A549 [24] = test: Induction of apoptosis in human A549 cells assessed as necrotic cells at 7.5 uM incubated for 36 hrs by Annexin V-FITC/propidium iodide staining-based flow cytometric analysis (reference value: 0.31 %); format: functional

For `CC(=O)Nc1cn(C)c(C(=O)Nc2cn(C)c(C(=O)Nc3cc(C(=O)Nc4cn(C)c(C(=O)NCCC(=O)Nc5cn(C)c(C(=O)Nc6cn(C)c(C(=O)NCC[C@@H](N)C(=O)Nc7cc(C(=O)Nc8cc(C(=O)NC[C@@H](O)CC(=O)Nc9cc(C(=O)Nc%10cn(C)c(C(=O)Nc%11cc(C(=O)Nc%12cc(C(=O)NCCC(=O)NCCCN(C)C)n(C)c%12)n(C)c%11)n%10)n(C)c9)n(C)c8)n(C)c7)n6)n5)n4)n(C)c3)n2)n1.Cl.Cl`, which Drug uptake [1] is on record?
The Drug uptake was “Active”.

What about the IC50 (Bel-7402) of the same molecule?
The IC50 was 11.2 µM.

What about the Activity (SGC-7901 [2]) of the same molecule?
The Activity was 41.7%.

And the Activity (A549 [3])?
Its Activity is “Active”.

And the IC50 (A549 [4])?
The IC50 was 5.97 µM.

What about the Activity (A549 [5]) of the same molecule?
Its Activity is 0.12%.

And the Activity (A549 [6])?
Its Activity is 19.6%.

What about the Activity (SGC-7901 [7]) of the same molecule?
Its Activity is 32.4%.

And the Activity (A549 [8])?
Its Activity is “Active”.

What about the Activity (SGC-7901 [9]) of the same molecule?
The Activity was 0.92%.

And the inhibition at 1.5 µM (A549 [10])?
Its inhibition at 1.5 µM is 83.8%.

What about the Activity (A549 [11]) of the same molecule?
Its Activity is “Dose-dependent effect”.

And the viability at 7.5 µM (SGC-7901 [12])?
The viability at 7.5 µM was 56.4%.

What about the Activity (SGC-7901 [13]) of the same molecule?
Its Activity is “Active”.

What about the Activity (SGC-7901 [14]) of the same molecule?
Its Activity is “Active”.

What about the Activity (SGC-7901 [15]) of the same molecule?
Its Activity is 1.83%.

And the Activity (SGC-7901 [16])?
Its Activity is “Active”.

And the Activity (SGC-7901 [17])?
The Activity was 10.2%.

What about the viability at 15 µM (A549 [18]) of the same molecule?
Its viability at 15 µM is 51.4%.

What about the Activity (A549 [19]) of the same molecule?
The Activity was 22.7%.

And the IC50 (MKN-45)?
The IC50 was 7.41 µM.

And the Activity (A549 [20])?
Its Activity is “Active”.

What about the Activity (dsDNA) of the same molecule?
The Activity was “Active”.

And the Activity (SGC-7901 [21])?
Its Activity is “Dose-dependent effect”.

What about the Activity (SGC-7901 [22]) of the same molecule?
The Activity was 12.8%.

And the IC50 (SGC-7901 [23])?
The IC50 was 2.96 µM.

What about the Activity (GISTT1) of the same molecule?
Its Activity is “Active”.

What about the Activity (A549 [24]) of the same molecule?
The Activity was 2.76%.
